The values below come from ChEMBL document CHEMBL2417534, “Discovery and SAR of a novel series of GIRK1/2 and GIRK1/4 activators” (Bioorg Med Chem Lett, 2013).

A value given as a limit tells only on which side of the number the result lay.

In experiment [1] the target is T1, Kir3.1/Kir3.4 (Homo sapiens, UniProt P48544+P48549).
T1 sequence (P48549 whole entry): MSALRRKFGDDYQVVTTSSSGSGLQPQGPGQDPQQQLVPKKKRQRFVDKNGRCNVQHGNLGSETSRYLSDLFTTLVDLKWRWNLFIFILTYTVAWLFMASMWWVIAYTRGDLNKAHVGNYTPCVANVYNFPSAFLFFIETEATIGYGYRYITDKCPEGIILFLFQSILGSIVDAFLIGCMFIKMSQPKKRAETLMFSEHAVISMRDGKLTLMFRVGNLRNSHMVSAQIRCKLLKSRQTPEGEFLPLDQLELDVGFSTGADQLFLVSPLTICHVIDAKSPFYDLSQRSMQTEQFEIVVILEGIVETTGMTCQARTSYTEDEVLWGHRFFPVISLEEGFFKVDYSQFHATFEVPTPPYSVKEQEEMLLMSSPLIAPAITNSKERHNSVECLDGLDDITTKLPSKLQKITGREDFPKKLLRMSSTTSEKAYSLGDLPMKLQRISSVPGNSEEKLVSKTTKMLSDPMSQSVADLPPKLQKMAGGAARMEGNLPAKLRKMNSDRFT
T1 sequence (P48544 whole entry): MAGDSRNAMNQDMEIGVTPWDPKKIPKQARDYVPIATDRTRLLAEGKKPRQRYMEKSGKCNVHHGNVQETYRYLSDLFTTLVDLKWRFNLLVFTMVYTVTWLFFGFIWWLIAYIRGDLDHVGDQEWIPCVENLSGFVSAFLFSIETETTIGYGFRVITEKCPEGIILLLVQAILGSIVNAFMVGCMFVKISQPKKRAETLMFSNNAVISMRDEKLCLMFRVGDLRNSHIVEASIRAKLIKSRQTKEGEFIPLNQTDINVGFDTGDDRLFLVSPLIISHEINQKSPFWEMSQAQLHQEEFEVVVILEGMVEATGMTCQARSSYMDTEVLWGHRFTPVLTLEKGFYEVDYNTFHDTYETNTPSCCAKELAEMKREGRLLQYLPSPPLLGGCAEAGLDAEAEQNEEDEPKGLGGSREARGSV
The experiment can be described thus: Activation of GIRK1/4 (unknown origin) transfected in HEK293 cells after 4 mins by thallium flux-based fluorescence assay. In kind it is cell-based. Put shortly: (§1)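 Loaded with 0.5 μM Thallos-AM for ~60 min at room temperature in HEPES-buffered HBSS pH 7.4. Compounds (11-point, threefold dilutions) added 4 min before a thallium sulfate/bicarbonate stimulus. Fluorescence read at 1 Hz, F/F0 minus vehicle, slope after stimulus. Potency from triplicates. Efficacy normalised to reference activator set at 100%.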

Experiment [2] addresses T2, Kir3.1/Kir3.2 (Homo sapiens, UniProt P48051+P48549).
T2 sequence (P48549 whole entry): T1 sequence (P48549 whole entry)
T2 sequence (P48051 whole entry): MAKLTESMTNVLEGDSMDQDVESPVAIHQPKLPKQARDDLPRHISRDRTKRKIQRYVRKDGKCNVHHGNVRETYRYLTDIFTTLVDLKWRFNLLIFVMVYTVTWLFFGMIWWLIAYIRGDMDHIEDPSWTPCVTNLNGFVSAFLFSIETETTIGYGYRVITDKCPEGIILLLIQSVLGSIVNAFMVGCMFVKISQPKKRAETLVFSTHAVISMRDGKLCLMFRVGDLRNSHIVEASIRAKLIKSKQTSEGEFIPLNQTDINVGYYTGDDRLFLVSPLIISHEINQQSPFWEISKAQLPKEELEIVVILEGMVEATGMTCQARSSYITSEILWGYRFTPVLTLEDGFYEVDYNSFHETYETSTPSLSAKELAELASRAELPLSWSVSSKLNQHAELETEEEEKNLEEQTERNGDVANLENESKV
The experiment can be described thus: Activation of GIRK1/2 (unknown origin) transfected in HEK293 cells after 4 mins by thallium flux-based fluorescence assay. In kind it is cell-based. Put shortly: (§2)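 Loaded with 0.5 μM Thallos-AM for ~60 min at room temperature in HEPES-buffered HBSS pH 7.4. Fluorescence read at 1 Hz, F/F0 minus vehicle, slope after stimulus. Potency from triplicates. Efficacy normalised to reference activator set at 100%.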

The target in experiment [3] is T3, Kir3.1/Kir3.4 (Homo sapiens) (UniProt P48549+P48544). Kind of experiment: Activation of GIRK1/4 (unknown origin) by cell-based thallium flux assay relative to control. Put shortly: as §1
Experiment [4] deals with T2, Kir3.1/Kir3.2. The experiment can be described thus: Activation of GIRK1/2 (unknown origin) by cell-based thallium flux assay. Put shortly: as §2
Experiment [5] has as its target T1, Kir3.1/Kir3.4. Kind of experiment: Activation of GIRK1/4 (unknown origin) by cell-based thallium flux assay. Put shortly: as §1
Experiment [6] addresses T4, Kir3.1/Kir3.2 (Homo sapiens) (UniProt P48549+P48051). Kind of experiment: Activation of GIRK1/2 (unknown origin) by cell-based thallium flux assay relative to control. Put shortly: as §1
The target of experiment [7] is T3, Kir3.1/Kir3.4 (Homo sapiens). The experiment can be described thus: Activation of GIRK1/4 (unknown origin) transfected in HEK293 cells at 20 uM after 4 mins by thallium flux-based fluorescence assay relative to ML297. The class given is cell-based. Put shortly:
(§3)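 Single-concentration thallium flux in HEK-293 cells stably expressing GIRK1/GIRK2 or GIRK1/GIRK4, loaded with 0.5 μM Thallos-AM for ~60 min at room temperature. 20 μM compound in 0.2% DMSO/HEPES-buffered HBSS (pH 7.4) added, followed 4 min later by a Tl2SO4 bicarbonate stimulus. Read-out is the slope of F/F0 after stimulus, vehicle-subtracted, expressed relative to reference activator.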

The target of experiment [8] is T4, Kir3.1/Kir3.2 (Homo sapiens). Kind of experiment: Activation of GIRK1/2 (unknown origin) transfected in HEK293 cells at 20 uM after 4 mins by thallium flux-based fluorescence assay relative to ML297. The class given is cell-based. Put shortly: as §3
Experiment [9] concerns the target T1, Kir3.1/Kir3.4. Kind of experiment: Activation of recombinant human GIRK1/4 expressed in Xenopus oocytes by two-electrode voltage clamp method. In kind it is cell-based, Oocyte. A general note: In two-electrode clamp one electrode senses voltage and the other passes current.
Experiment [10] deals with T2, Kir3.1/Kir3.2. Kind of experiment: Activation of recombinant human GIRK1/2 expressed in Xenopus oocytes by two-electrode voltage clamp method. In kind it is cell-based, Oocyte.

For `O=C(Cc1ccccc1Cl)Nc1ccc(Cl)cc1`, the EC50 at Kir3.1/Kir3.4 [1] and on Kir3.1/Kir3.2 [2] was over 10 µM in each case.
For the compound `CN(C)S(=O)(=O)c1cccc(NC(=O)Cc2ccccc2Cl)c1`, the Efficacy worked out at 123% in [3] and 55% in experiment [6]. The figures for the EC50 on Kir3.1/Kir3.2 [4] and at Kir3.1/Kir3.4 [5] were 3.3 µM and 1.6 µM, respectively.
`Cc1ccc(NC(=O)Nc2cccc(F)c2)cc1S(=O)(=O)N(C)C`: the Efficacy in experiment [7] is 55%; in experiment [8], 89%. Further, the EC50 at Kir3.1/Kir3.4 [1] turned out to be 1.8 µM; on Kir3.1/Kir3.2 [2], 1.1 µM.
In the case of `C[C@@H]1O[C@@H](O[C@H]2[C@H](Oc3cc(O)c4c(c3)O[C@H](c3ccc(O)cc3)CC4=O)O[C@H](CO)[C@@H](O)[C@@H]2O)[C@H](O)[C@H](O)[C@H]1O` [NARINGIN], the 50% effective concentration (EC50) on Kir3.1/Kir3.4 [9] and on Kir3.1/Kir3.2 [10] was over 100 µM in each case.
Turning to `Cc1ccc(NC(=O)Nc2cccc(C#N)c2)cc1S(=O)(=O)N(C)C`, the Efficacy in experiment [7] is 29%; in experiment [8], 83%.
Regarding `Cc1ccc(NC(=O)Cc2ccccc2Cl)cc1S(=O)(=O)N(C)C`, the Efficacy came out at 104% in experiment [3] and 110% in [6]. The EC50 on Kir3.1/Kir3.2 [4] and at Kir3.1/Kir3.4 [5] was 1.1 µM each time.
Turning to `Cc1ccc(NC(=O)Cc2ccccc2Br)cc1S(=O)(=O)N(C)C`, the Efficacy in experiment [3] is 114%; in [6], 108%. The EC50 on Kir3.1/Kir3.4 [5] came to 1.6 µM.
As to `Cc1cccc(NC(=O)Cc2ccccc2Cl)c1`, the concentration giving a half-maximal response (EC50) at Kir3.1/Kir3.4 [1] and on Kir3.1/Kir3.2 [2] was over 10 µM each time.
In experiment [7], `O=C(Cc1ccccc1Cl)Nc1cccc(Cl)c1` registered an Efficacy of 22%. For the same compound, the EC50 at Kir3.1/Kir3.2 [2] is over 10 µM.
As to `COc1ccc(NC(=O)Nc2ccc(C)c(S(=O)(=O)N(C)C)c2)cc1`, the figures for the Efficacy in experiment [7] and in experiment [8] were 104% and 101%, respectively. Also, the half-maximal effective concentration (EC50) on Kir3.1/Kir3.4 [1] was determined as 5.6 µM; on Kir3.1/Kir3.2 [2], 1.7 µM.
Turning to `O=C(Cc1ccccc1Cl)Nc1cc(Cl)cc(C(F)(F)F)c1`, the concentration giving a half-maximal response (EC50) on Kir3.1/Kir3.4 [1] and at Kir3.1/Kir3.2 [2] was over 10 µM in each case.
Consider `CC(C)(C)c1cccc(NC(=O)Cc2ccccc2Cl)c1`, for which the Efficacy in experiment [7] was 76%; in experiment [8], 44%.
For the compound `O=C(Cc1ccccc1Cl)Nc1ccc(Cl)c(C(F)(F)F)c1`, the Efficacy in experiment [7] turned out to be 17%. At Kir3.1/Kir3.2 [2], this compound returned an EC50 of over 10 µM.
For `O=C(Cc1ccccc1Cl)Nc1ccc(C(F)(F)F)cc1`, the Efficacy in [7] stood at 20%. Also, the concentration giving a half-maximal response (EC50) was 2.1 µM on Kir3.1/Kir3.4 [1] and over 10 µM at Kir3.1/Kir3.2 [2].
On to `Cc1ccc(NC(=O)Nc2ccccc2)cc1S(=O)(=O)N(C)C`, for which the Efficacy in experiment [7] is 100%; in experiment [8], 94%.
As for `Cc1ccc(NC(=O)Cc2ccc(F)cc2)cc1S(=O)(=O)N(C)C`, the Efficacy in experiment [3] was determined as 108%; in experiment [6], 107%. Besides, the EC50 on Kir3.1/Kir3.2 [4] stood at 3.6 µM; on Kir3.1/Kir3.4 [5], 5.2 µM.
In the case of `Cc1ccc(NC(=O)Nc2ccc(Cl)cc2)cc1S(=O)(=O)N(C)C`, the Efficacy was 72% in experiment [7] and 92% in experiment [8]. For the same compound, the values for the EC50 at Kir3.1/Kir3.4 [1] and at Kir3.1/Kir3.2 [2] were 2.8 µM and 3.3 µM, respectively.
Turning to `CN(C)S(=O)(=O)c1cccc(NC(=O)Cc2ccc(Cl)cc2)c1`, the Efficacy in experiment [3] came to 64%; in experiment [6], 71%. Also, the EC50 turned out to be 2.3 µM at Kir3.1/Kir3.2 [4] and 2.2 µM on Kir3.1/Kir3.4 [5].
`O=C(Cc1ccccc1Cl)Nc1cccc(OC(F)F)c1` yielded an Efficacy in experiment [7] of 119%. This compound registered a 50% effective concentration (EC50) at Kir3.1/Kir3.2 [2] of over 10 µM.
`CS(=O)(=O)c1cc(NC(=O)Cc2ccccc2Cl)ccc1F`: the EC50 at Kir3.1/Kir3.4 [1] and at Kir3.1/Kir3.2 [2] was over 10 µM in each case.
Consider `Cc1ccc(NC(=O)Nc2ccc(C(F)(F)F)cc2)cc1S(=O)(=O)N(C)C`, for which the EC50 was over 10 µM on Kir3.1/Kir3.4 [1] and 1.5 µM at Kir3.1/Kir3.2 [2]. The compound also displayed an Efficacy in [8] of 26%.
As to `Cc1ccc(NC(=O)Nc2ccccc2F)cc1S(=O)(=O)N(C)C`, the Efficacy in experiment [7] was 72%; in [8] it was 111%. For the same compound, the figures for the EC50 at Kir3.1/Kir3.4 [1] and at Kir3.1/Kir3.2 [2] were 7.8 µM and 3.9 µM, respectively.
For `COc1ccc(OC)c(NC(=O)Nc2ccc(C)c(S(=O)(=O)N(C)C)c2)c1`, the EC50 on Kir3.1/Kir3.4 [1] and on Kir3.1/Kir3.2 [2] was over 10 µM throughout.
For the compound `Cc1ccc(NC(=O)Nc2ccc(C)c(S(=O)(=O)N(C)C)c2)cc1Cl`, the figures for the Efficacy in experiment [7] and in experiment [8] were 115% and 91%, respectively. The EC50 came out at 6.2 µM on Kir3.1/Kir3.4 [1] and 2.9 µM at Kir3.1/Kir3.2 [2].
As for `Cc1ccc(NC(=O)Nc2ccccc2Cl)cc1S(=O)(=O)N(C)C`, the Efficacy in [7] stood at 106%; in experiment [8] it was 94%. The EC50 at Kir3.1/Kir3.4 [1] was 6.8 µM; on Kir3.1/Kir3.2 [2], 2.7 µM.

What is called EC50 is the concentration at which the effect is half-maximal.
